We go through 7 compounds from ChEMBL document CHEMBL1142313, “Parallel synthesis of a series of potentially brain penetrant aminoalkyl benzoimidazoles” (Bioorg Med Chem, 2008).

Common to all, as to assay type: functional, cell-based
Test [1] addresses Neuronal acetylcholine receptor subunit alpha-7 (Rattus norvegicus, UniProt Q05941). Briefly: Agonist activity at rat alpha-7 nAChR expressed in GH4C1-F7 cells assessed as effect on calcium influx by FLIPR.
Test [2] concerns the target Neuronal acetylcholine receptor subunit alpha-7 (Rattus norvegicus) (UniProt Q05941). Briefly: Reversal of agonist activity at rat alpha-7 nAChR expressed in GH4C1-F7 cells assessed as effect on calcium influx at 10 uM in presence of methyllycaconitine by FLIPR. Put shortly: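 GH4C1-F7 rat alpha7-nAChR cells loaded with Fluo-4/probenecid at 37 °C for 30 min, then washed in HBSS-20 mM Hepes with 2.5 mM probenecid, with or without MLA 1 µM. Compound added and Ca2+ fluorescence read by FLIPR, every second for 1 min then every 30 s for 10 min. Peak height taken as max-min. A signal lost in the presence of MLA marks alpha7 selectivity.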

Test [3] shares this target. In words: Agonist activity at rat alpha-7 nAChR expressed in GH4C1-F7 cells assessed as effect on calcium influx at 5 uM by FLIPR relative to nicotine. Put shortly: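 GH4C1-F7 cells stably expressing rat alpha7 nAChR were seeded at 100,000/well on poly-D-lysine plates and loaded with Fluo-4 (with pluronic acid and probenecid) for 30 min at 37 °C.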

Structures are written as SMILES. Activity calls are given as the source filed them. The rule behind the calls is not given here.

Neuronal acetylcholine receptor subunit alpha-7, sequence (Q05941 whole entry): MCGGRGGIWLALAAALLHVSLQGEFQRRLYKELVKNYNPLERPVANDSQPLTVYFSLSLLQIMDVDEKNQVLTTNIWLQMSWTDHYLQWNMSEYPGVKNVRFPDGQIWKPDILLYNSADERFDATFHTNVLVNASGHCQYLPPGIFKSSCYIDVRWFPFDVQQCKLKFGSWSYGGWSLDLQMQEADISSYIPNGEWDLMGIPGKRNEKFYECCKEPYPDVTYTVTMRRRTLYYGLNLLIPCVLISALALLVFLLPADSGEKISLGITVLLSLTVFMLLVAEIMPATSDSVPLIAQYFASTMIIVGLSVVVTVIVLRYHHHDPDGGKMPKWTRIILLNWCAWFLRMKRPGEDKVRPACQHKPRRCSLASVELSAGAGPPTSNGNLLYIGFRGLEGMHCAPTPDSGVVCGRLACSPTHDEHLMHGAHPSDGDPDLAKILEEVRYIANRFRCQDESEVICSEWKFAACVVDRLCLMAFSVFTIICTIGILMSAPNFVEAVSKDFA
Neuronal acetylcholine receptor subunit alpha-7 (Rattus norvegicus), sequence (Q05941 whole entry): as above

For the compound `Cc1ccc2nc(Cc3ccc(Br)cc3)n(CCCN(C)C)c2c1`, the EC50 – broadly, the concentration that produces a half-maximal response – in test [1] is 1.7 µM. Besides, the result in test [2] was Active. The Activity in test [3] was above 20%.
The corresponding values for `CN1CCCC1CCn1c(Cc2ccc(Br)cc2)nc2ccccc21` (stereo unspecified) are 2.7 µM, “Active” and above 20%.
`O=C(Nc1ccccc1F)OC1CN2CCC1CC2` (stereo unspecified): the EC50 in test [1] amounted to 0.6 µM.
On to `CN(C)CCCn1c(COc2ccccc2)nc2ccccc21`, for which the EC50 in test [1] was found to be 2.6 µM. Besides, the outcome in test [2] was Active. Further, the Activity in test [3] is above 20%.
For `CN1CCN(CCCn2c(COc3cccc(Cl)c3)nc3ccccc32)CC1`, the 50% effective concentration (EC50) in test [1] was 10 µM. In addition, the Activity in test [3] is above 20%.
Take `CN1[C@@H]2CC[C@H]1C[C@H](NC(=O)Nc1ccc(Br)cc1)C2`: the EC50 in test [1] came out at 0.2 µM.
Take `CN(C)CCCn1c(Cc2ccc(Br)cc2)nc2ccccc21`: in test [1], the concentration for a half-maximal effect (EC50) stood at 2.6 µM. Moreover, the outcome in test [2] was Active. In addition, the Activity in test [3] was above 20%.
